Where a SMILES comes first, the peptide text is derived from it. The star is where a group is joined. AspNHSO2(5'-O-Ado) = Nc1ncnc2c1ncn2[C@@H]1O[C@H](COS(=O)(=O)NC(=O)[C@H](CC(=O)O)N*)[C@@H](O)[C@H]1O Some results are limits rather than exact numbers.

Holding throughout (format): functional
In assay [1] the test system is Escherichia coli. Kind of assay: Antibacterial activity against Escherichia coli delta ABN mutant lacking peptidase A, B, N at 30 nmol after 16 to 20 hrs. In short, it runs like this: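 Agar diffusion test. A soft Mueller–Hinton agar lawn (0.75% agar) seeded with bacteria was poured over Mueller–Hinton agar (1.5% agar). Once the agar set, 5 µL drops of compound in milliQ water (30 nmol per drop) were applied and left to dry. Plates were incubated at 37 °C for 16–20 h. Inhibition zone area was recorded in mm² as mean ± SD of triplicates.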

The test system of assay [2] is Escherichia coli. Kind of assay: Antibacterial activity against wild type Escherichia coli at 30 nmol after 16 to 20 hrs. In short, it runs like this: (§1)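 Agar overlay diffusion assay: soft Mueller–Hinton agar (0.75% agar) seeded with bacteria poured over Mueller–Hinton agar (1.5% agar). Once set, 5 µL drops of compound in milliQ water were applied (30 nmol per drop, or 1.2 nmol for the reference compound) and allowed to dry. Plates were incubated at 37 °C for 16–20 h. Inhibition zone area was read in mm², triplicate per compound–dose.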

Assay [3] deals with Enterococcus faecalis. Kind of assay: Antibacterial activity against Enterococcus faecalis ATCC 29212 at 30 nmol after 16 to 20 hrs. In short, it runs like this: as §1
In assay [4] the test system is Staphylococcus aureus. Briefly: Antibacterial activity against Staphylococcus aureus ATCC 25923 at 30 nmol after 16 to 20 hrs. In short, it runs like this: as §1
For assay [5], the system named is Escherichia coli. Briefly: Antibacterial activity against wild type Escherichia coli at 1.2 nmol after 16 to 20 hrs. In short, it runs like this: as §1
Assay [6] deals with Staphylococcus aureus. Briefly: Antibacterial activity against Staphylococcus aureus ATCC 25923 at 1.2 nmol after 16 to 20 hrs. In short, it runs like this: as §1
Assay [7] concerns Enterococcus faecalis. Briefly: Antibacterial activity against Enterococcus faecalis ATCC 29212 at 1.2 nmol after 16 to 20 hrs. In short, it runs like this: as §1

`Nc1ncnc2c1ncn2[C@@H]1O[C@H](COS(=O)(=O)NC(=O)[C@H](Cc2ccccc2)NC(=O)[C@@H](N)Cc2ccccc2)[C@@H](O)[C@H]1O`: the “inhibition zone (IZ)” value in assay [1] amounted to 19.6 mm2; in assay [2], 18.4 mm2; in assay [3] it was 26.8 mm2; in assay [4], 0 mm2.

Consider `CSCC[C@H](NC(=O)[C@@H](N)CCSC)C(=O)NS(=O)(=O)OC[C@H]1O[C@@H](n2cnc3c(N)ncnc32)[C@H](O)[C@@H]1O`, for which the “inhibition zone (IZ)” value is 0 mm2 in assay [2], 83.9 mm2 in assay [3] and 0 mm2 in assay [4].

Consider `CSCC[C@H](N)C(=O)N[C@@H](Cc1c[nH]c2ccccc12)C(=O)NS(=O)(=O)OC[C@H]1O[C@@H](n2cnc3c(N)ncnc32)[C@H](O)[C@@H]1O`, for which the “inhibition zone (IZ)” value in assay [2], in assay [3] and in assay [4] was 0 mm2 each time.

In the case of `CSCC[C@H](NC(=O)[C@H](C)N)C(=O)NS(=O)(=O)OC[C@H]1O[C@@H](n2cnc3c(N)ncnc32)[C@H](O)[C@@H]1O`, the “inhibition zone (IZ)” value in assay [2], in assay [3] and in assay [4] was 0 mm2 throughout.

In the case of `CC(C)C[C@H](NC(=O)[C@@H](N)CCCCN)C(=O)NS(=O)(=O)OC[C@H]1O[C@@H](n2cnc3c(N)ncnc32)[C@H](O)[C@@H]1O`, the “inhibition zone (IZ)” value in assay [2], in assay [3] and in assay [4] was 0 mm2 in each case.

`CC(C)C[C@H](NC(=O)[C@H](C)N)C(=O)NS(=O)(=O)OC[C@H]1O[C@@H](n2cnc3c(N)ncnc32)[C@H](O)[C@@H]1O`: the “inhibition zone (IZ)” value in assay [2] was 0 mm2; in assay [3] it was 24.2 mm2; in assay [4], 0 mm2.

On to `CC(C)C[C@H](NC(=O)[C@@H](N)CCC(=O)O)C(=O)NS(=O)(=O)OC[C@H]1O[C@@H](n2cnc3c(N)ncnc32)[C@H](O)[C@@H]1O`, for which the “inhibition zone (IZ)” value in assay [2], in assay [3] and in assay [4] was 0 mm2 each time.

In the case of `C[C@H](N)C(=O)N[C@@H](Cc1c[nH]c2ccccc12)C(=O)NS(=O)(=O)OC[C@H]1O[C@@H](n2cnc3c(N)ncnc32)[C@H](O)[C@@H]1O`, the “inhibition zone (IZ)” value in assay [2], in assay [3] and in assay [4] was 0 mm2 in each case.

For the molecule `CSCC[C@H](N)C(=O)N[C@@H](CC(C)C)C(=O)NS(=O)(=O)OC[C@H]1O[C@@H](n2cnc3c(N)ncnc32)[C@H](O)[C@@H]1O`, the “inhibition zone (IZ)” value in assay [2] amounted to 0 mm2; in assay [3], 33.3 mm2; in assay [4], 0 mm2.

Turning to `C[C@H](NC(=O)[C@@H]1CCCN1)C(=O)NS(=O)(=O)OC[C@H]1O[C@@H](n2cnc3c(N)ncnc32)[C@H](O)[C@@H]1O`, the “inhibition zone (IZ)” value was 0 mm2 in assay [1], 18.4 mm2 in assay [2], 0 mm2 in assay [3] and 0 mm2 in assay [4].

Consider `Nc1ncnc2c1ncn2[C@@H]1O[C@H](COS(=O)(=O)NC(=O)[C@H](Cc2c[nH]c3ccccc23)NC(=O)[C@@H]2CCCN2)[C@@H](O)[C@H]1O`, for which the “inhibition zone (IZ)” value in assay [2], in assay [3] and in assay [4] was 0 mm2 throughout.

Turning to `CC(C)C[C@H](NC(=O)[C@@H]1CCCN1)C(=O)NS(=O)(=O)OC[C@H]1O[C@@H](n2cnc3c(N)ncnc32)[C@H](O)[C@@H]1O`, the “inhibition zone (IZ)” value in assay [2], in assay [3] and in assay [4] was 0 mm2 throughout.

With `Nc1ncnc2c1ncn2[C@@H]1O[C@H](COS(=O)(=O)NC(=O)[C@@H](N)Cc2c[nH]c3ccccc23)[C@@H](O)[C@H]1O`, the “inhibition zone (IZ)” value in assay [2], in assay [3] and in assay [4] was 0 mm2 each time.

For `Nc1ncnc2c1ncn2[C@@H]1O[C@H](COS(=O)(=O)NC(=O)[C@@H](N)Cc2ccccc2)[C@@H](O)[C@H]1O` [PHESA], the “inhibition zone (IZ)” value is reported as 52.7 mm2 in assay [1], 38.5 mm2 in assay [2], 40.4 mm2 in assay [3] and 0 mm2 in assay [4].

As for `C[C@H](N)C(=O)NS(=O)(=O)OC[C@H]1O[C@@H](n2cnc3c(N)ncnc32)[C@H](O)[C@@H]1O` [ALASA], the “inhibition zone (IZ)” value in assay [1] came out at 42.3 mm2; in assay [2], 46.3 mm2; in assay [3], 44.7 mm2; in assay [4], 35 mm2.

Turning to `CC(C)C[C@H](N)C(=O)NS(=O)(=O)OC[C@H]1O[C@@H](n2cnc3c(N)ncnc32)[C@H](O)[C@@H]1O` [LEUSA], the “inhibition zone (IZ)” value turned out to be 66 mm2 in assay [1], 25.4 mm2 in assay [2], 26.9 mm2 in assay [3] and 0 mm2 in assay [4].

As to `CSCC[C@H](N)C(=O)N[C@@H](CCCNC(=N)N)C(=O)N[C@H](C(=O)NCC(=O)N[C@@H](CC(N)=O)C(=O)N[C@@H](C)C(=O)N[C@@H](CC(=O)O)C(=O)NS(=O)(=O)OC[C@H]1O[C@@H](n2cnc3c(N)ncnc32)[C@H](O)[C@@H]1O)[C@@H](C)O` (H-MRTGNA-{AspNHSO2(5'-O-Ado)}), the “inhibition zone (IZ)” value is given as 46.7 mm2 in assay [5], 0 mm2 in assay [6] and 0 mm2 in assay [7].

As to `CSCC[C@H](N)C(=O)N[C@@H](C)C(=O)NS(=O)(=O)OC[C@H]1O[C@@H](n2cnc3c(N)ncnc32)[C@H](O)[C@@H]1O`, the “inhibition zone (IZ)” value in assay [1] was found to be 0 mm2; in assay [2] it was 26.8 mm2; in assay [3], 76.1 mm2; in assay [4] it was 59 mm2.

As for `Nc1ncnc2c1ncn2[C@@H]1O[C@H](COS(=O)(=O)NC(=O)[C@@H](N)CC(=O)O)[C@@H](O)[C@H]1O`, the “inhibition zone (IZ)” value in assay [1] is reported as 28.3 mm2; in assay [2], 26.8 mm2; in assay [3], 21.3 mm2; in assay [4], 0 mm2.

For `C[C@H](N)C(=O)N[C@@H](C)C(=O)NS(=O)(=O)OC[C@H]1O[C@@H](n2cnc3c(N)ncnc32)[C@H](O)[C@@H]1O`, the “inhibition zone (IZ)” value was 0 mm2 in assay [1], 25.3 mm2 in assay [2], 56.9 mm2 in assay [3] and 0 mm2 in assay [4].

In the case of `CSCC[C@H](N)C(=O)N[C@@H](CC(=O)O)C(=O)NS(=O)(=O)OC[C@H]1O[C@@H](n2cnc3c(N)ncnc32)[C@H](O)[C@@H]1O`, the “inhibition zone (IZ)” value is 31.5 mm2 in assay [1], 12.6 mm2 in assay [2], 63.7 mm2 in assay [3] and 0 mm2 in assay [4].

For the molecule `C/C(=C\C(=O)OCCCCCCCCC(=O)O)C[C@@H]1OC[C@H](C[C@@H]2O[C@H]2[C@@H](C)[C@H](C)O)[C@@H](O)[C@H]1O` [MUPIROCIN], the “inhibition zone (IZ)” value is given as 52.7 mm2 in assay [1], 38.5 mm2 in assay [2], 89.4 mm2 in assay [3] and greater than 490.93 mm2 in assay [4].

On to `NCCCC[C@H](N)C(=O)N[C@@H](Cc1c[nH]c2ccccc12)C(=O)NS(=O)(=O)OC[C@H]1O[C@@H](n2cnc3c(N)ncnc32)[C@H](O)[C@@H]1O`, for which the “inhibition zone (IZ)” value in assay [2], in assay [3] and in assay [4] was 0 mm2 throughout.

For `CSCC[C@H](N)C(=O)NS(=O)(=O)OC[C@H]1O[C@@H](n2cnc3c(N)ncnc32)[C@H](O)[C@@H]1O`, the “inhibition zone (IZ)” value in assay [1] was 40.4 mm2; in assay [2], 26.8 mm2; in assay [3], 0 mm2; in assay [4], 18.7 mm2.

On to `CSCC[C@H](NC(=O)[C@@H]1CCCN1)C(=O)NS(=O)(=O)OC[C@H]1O[C@@H](n2cnc3c(N)ncnc32)[C@H](O)[C@@H]1O`, for which the “inhibition zone (IZ)” value in assay [2], in assay [3] and in assay [4] was 0 mm2 each time.

Values taken from ChEMBL document CHEMBL1139342, “Antibacterial 5'-O-(N-dipeptidyl)-sulfamoyladenosines” (2009).
